A short description of data set [1]: Antileukemic activity against acute myeloid leukemia cell assessed as cell death at 10 uM. The data set is classed as functional. Summed up:
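Probe screen: one million donor-derived primary AML cells in serum-free medium were incubated 24 h with or without analog at a single probe concentration. Cells were PBS-washed, then stained with Annexin-V and 7-AAD in HEPES/NaCl/CaCl₂ buffer pH 7.4 for 15 min, dark, ambient temperature. Flow cytometry followed immediately. Annexin V−/7-AAD− cells were scored viable, normalized to untreated specimens.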

Data set [2] is described as follows: Antileukemic activity against acute myeloid leukemia cell assessed as cell death. The data set is classed as functional. To be noted: read-out: LD50 (the source's name). In outline: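 Primary AML cells from consenting volunteer donors (one million cells) were cultured in serum-free medium. They were exposed for 24 h, with or without analog, in a dose-response series over 2.5–20 range. Cells were PBS-washed, stained with Annexin-V/7-AAD in HEPES pH 7.4 binding buffer for 15 min in the dark at ambient temperature, then run on a flow cytometer. Viability (Annexin V−/7-AAD−) was normalized to untreated controls, and LD₅₀ was calculated from this series.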

Data set [3] in a line: Aqueous solubility of the compound. The data set is classed as physicochemical. To be noted: buffer.

With `C/C1=C/CC[C@@]2(C)O[C@H]2[C@H]2OC(=O)[C@@H](CNCCO)[C@@H]2CC1.O=C(O)/C=C/C(=O)O`, in data set [1], the Activity is 0%.

Take `C/C1=C/CC[C@@]2(C)O[C@H]2[C@H]2OC(=O)[C@@H](CN(C)[C@@H]3[C@@H](O)[C@H](O)[C@@H](CO)O[C@H]3O)[C@@H]2CC1.O=C(O)/C=C/C(=O)O`: the Activity in data set [1] is listed as 0%.

Consider `C#CNC[C@@H]1C(=O)O[C@H]2[C@H]1CC/C(C)=C\CC[C@@]1(C)O[C@@H]21.O=C(O)/C=C/C(=O)O`, for which the Activity in data set [1] was 7%.

As for `C/C1=C/CC[C@@]2(C)O[C@H]2[C@H]2OC(=O)[C@@H](CN(C(C)C)C(C)C)[C@@H]2CC1.O=C(O)/C=C/C(=O)O`, the Activity in data set [1] is recorded as 20%.

On to `C/C1=C/CC[C@@]2(C)O[C@H]2[C@H]2OC(=O)[C@@H](CN(C)C)[C@@H]2CC1.O=C(O)/C=C/C(=O)O`, for which the CC50 in data set [2] came to 1700 nM. Also, the Activity in data set [1] is on record as 93%.

Take `C/C1=C/CC[C@@]2(C)O[C@H]2[C@H]2OC(=O)[C@@H](CN[C@@H]3[C@@H](O)[C@H](O)[C@@H](CO)O[C@H]3O)[C@@H]2CC1.O=C(O)/C=C/C(=O)O`: the Activity in data set [1] worked out at 0%.

As for `C/C1=C/CC[C@@]2(C)O[C@H]2[C@H]2OC(=O)[C@@H](CNCCCO)[C@@H]2CC1.O=C(O)/C=C/C(=O)O`, the Activity in data set [1] came out at 0%.

`CCNC[C@@H]1C(=O)O[C@H]2[C@H]1CC/C(C)=C\CC[C@@]1(C)O[C@@H]21.O=C(O)/C=C/C(=O)O`: the CC50 in data set [2] was 31000 nM. Besides, the Activity in data set [1] is given as 2%.

On to `C/C1=C/CC[C@@]2(C)O[C@H]2[C@H]2OC(=O)[C@@H](CN3CCOCC3)[C@@H]2CC1.O=C(O)/C=C/C(=O)O`, for which the CC50 in data set [2] was 14000 nM. In addition, the Activity in data set [1] worked out at 20%.

Regarding `C/C1=C/CC[C@@]2(C)O[C@H]2[C@H]2OC(=O)[C@@H](CN3CCC(C)CC3)[C@@H]2CC1.O=C(O)/C=C/C(=O)O`, the CC50 in data set [2] came out at 1600 nM. For the same compound, the Activity in data set [1] is on record as 83%.

Consider `C/C1=C/CC[C@@]2(C)O[C@H]2[C@H]2OC(=O)[C@@H](CN3CCCCC3)[C@@H]2CC1.O=C(O)/C=C/C(=O)O`, for which the CC50 in data set [2] worked out at 2400 nM. Moreover, the Activity in data set [1] is on record as 76%.

`CCCN(C)C[C@@H]1C(=O)O[C@H]2[C@H]1CC/C(C)=C\CC[C@@]1(C)O[C@@H]21.O=C(O)/C=C/C(=O)O`: in data set [2], the CC50 amounted to 3200 nM. Moreover, in data set [1], the Activity was determined as 95%.

For `C=C1C(=O)O[C@H]2[C@H]1CC/C(CO)=C\CC[C@@]1(C)O[C@@H]21`, the Activity in data set [1] is recorded as 0%.

Take `C=C1C(=O)O[C@H]2[C@H]1CC/C(C=O)=C\CC[C@@]1(C)O[C@@H]21`: the Activity in data set [1] was 0%.

As to `C/C1=C/CC[C@@]2(C)O[C@H]2[C@H]2OC(=O)[C@@H](C)[C@@H]2CC1`, the Activity in data set [1] is listed as 0%.

As to `C/C1=C/CC[C@@]2(C)O[C@H]2[C@H]2OC(=O)[C@@H](CN3CC3)[C@@H]2CC1.O=C(O)/C=C/C(=O)O`, the Activity in data set [1] is 22%.

In the case of `C/C1=C/CC[C@@]2(C)O[C@H]2[C@H]2OC(=O)[C@@H](CNN(C)C)[C@@H]2CC1.O=C(O)/C=C/C(=O)O`, the Activity in data set [1] worked out at 0%.

Consider `C/C1=C/CC[C@@]2(C)O[C@H]2[C@H]2OC(=O)[C@@H](CNC3CC3)[C@@H]2CC1.O=C(O)/C=C/C(=O)O`, for which the Activity in data set [1] is 6%.

For the compound `C[C@@H]1C(=O)O[C@H]2[C@H]1CCC1(C)OC1CC[C@@]1(C)O[C@@H]21` (some centres not stated), the Activity in data set [1] was 0%.

Take `C/C1=C/CC[C@@]2(C)O[C@H]2[C@H]2OC(=O)[C@@H](CN3CCCCCC3)[C@@H]2CC1.O=C(O)/C=C/C(=O)O`: in data set [1], the Activity is on record as 15%.

Regarding `C/C1=C/CC[C@@]2(C)O[C@H]2[C@H]2OC(=O)[C@@H](CN3CCCC3)[C@@H]2CC1.O=C(O)/C=C/C(=O)O`, the CC50 in data set [2] was determined as 2700 nM. The Activity in data set [1] stood at 82%.

Consider `CCCCCN(C)C[C@@H]1C(=O)O[C@H]2[C@H]1CC/C(C)=C\CC[C@@]1(C)O[C@@H]21.O=C(O)/C=C/C(=O)O`, for which, in data set [2], the CC50 worked out at 4600 nM. Also, in data set [1], the Activity is reported as 46%.

As for `C=CCN(CC=C)C[C@@H]1C(=O)O[C@H]2[C@H]1CC/C(C)=C\CC[C@@]1(C)O[C@@H]21.O=C(O)/C=C/C(=O)O`, the Activity in data set [1] was found to be 0%.

In the case of `CCCN(CCC)C[C@@H]1C(=O)O[C@H]2[C@H]1CC/C(C)=C\CC[C@@]1(C)O[C@@H]21.O=C(O)/C=C/C(=O)O`, the Activity in data set [1] stood at 0%.

Regarding `CCN(C)C[C@@H]1C(=O)O[C@H]2[C@H]1CC/C(C)=C\CC[C@@]1(C)O[C@@H]21.O=C(O)/C=C/C(=O)O`, the CC50 in data set [2] came out at 2500 nM. Moreover, in data set [1], the Activity stood at 80%.

With `C=C1C(=O)O[C@@H]2C3O[C@]3(C)CC/C=C(\C)CC[C@@H]12` (some centres not stated), the CC50 in data set [2] amounted to 1400 nM. Moreover, in data set [1], the Activity worked out at 84%. Further, in data set [3], the solubility is given as 0.169 uM/ml.

As for `C/C1=C/CC[C@@]2(C)O[C@H]2[C@H]2OC(=O)[C@@H](CN(C)C(C)C)[C@@H]2CC1.O=C(O)/C=C/C(=O)O`, the Activity in data set [1] was 78%.

For the compound `C/C1=C/CC[C@@]2(C)O[C@H]2[C@H]2OC(=O)[C@@H](CN(C)CCO)[C@@H]2CC1.O=C(O)/C=C/C(=O)O`, the CC50 in data set [2] was 1800 nM. The Activity in data set [1] was found to be 86%.

Regarding `C/C1=C/CC[C@@]2(C)O[C@H]2[C@H]2OC(=O)[C@@H](CN3CCCCCCC3)[C@@H]2CC1.O=C(O)/C=C/C(=O)O`, the Activity in data set [1] is reported as 13%.

Regarding `C/C1=C/CC[C@@]2(C)O[C@H]2[C@H]2OC(=O)[C@@H](CNNC(C)(C)C)[C@@H]2CC1.O=C(O)/C=C/C(=O)O`, the Activity in data set [1] worked out at 0%.

Regarding `CCCCN(C)C[C@@H]1C(=O)O[C@H]2[C@H]1CC/C(C)=C\CC[C@@]1(C)O[C@@H]21.O=C(O)/C=C/C(=O)O`, the CC50 in data set [2] was 2800 nM. Moreover, the Activity in data set [1] came out at 68%.

On to `C/C1=C/CC[C@@]2(C)O[C@H]2[C@H]2OC(=O)[C@@H](CN(C)C3CCCCC3)[C@@H]2CC1.O=C(O)/C=C/C(=O)O`, for which the CC50 in data set [2] is 15000 nM. Moreover, the Activity in data set [1] came out at 0%.

For the compound `C/C1=C/CC[C@@]2(C)O[C@H]2[C@H]2OC(=O)[C@@H](CNCCCN)[C@@H]2CC1.O=C(O)/C=C/C(=O)O`, the Activity in data set [1] came out at 0%.

As for `C/C1=C/CC[C@@]2(C)O[C@H]2[C@H]2OC(=O)[C@@H](CN(C3CCCCC3)C3CCCCC3)[C@@H]2CC1.O=C(O)/C=C/C(=O)O`, in data set [1], the Activity came out at 12%.

Consider `C/C1=C/CC[C@@]2(C)O[C@H]2[C@H]2OC(=O)[C@@H](CNCCN)[C@@H]2CC1.O=C(O)/C=C/C(=O)O`, for which the Activity in data set [1] was 0%.

With `CNC[C@@H]1C(=O)O[C@H]2[C@H]1CC/C(C)=C\CC[C@@]1(C)O[C@@H]21.O=C(O)/C=C/C(=O)O`, the CC50 in data set [2] worked out at 18000 nM. Also, the Activity in data set [1] came to 4%.

Regarding `CCN(CC)C[C@@H]1C(=O)O[C@H]2[C@H]1CC/C(C)=C\CC[C@@]1(C)O[C@@H]21.O=C(O)/C=C/C(=O)O`, in data set [1], the Activity is given as 60%.

These data come from ChEMBL document CHEMBL1152358, “Aminoparthenolides as novel anti-leukemic agents: Discovery of the NF-kappaB inhibitor, DMAPT (LC-1)” (Bioorg Med Chem Lett, 2009).
